{"source": "ChEMBL document CHEMBL1156771", "about": "“Synthesis and antimalarial evaluation of 1, 3, 5-trisubstituted pyrazolines” (Eur J Med Chem, 2010)", "key": {"[1]": {"assay": "Selectivity ratio, CC50 for human HeLa cells to IC50 for Plasmodium falciparum RKL09", "assay_type": "ADME, cell-based", "settings": "read-out: Ratio CC50/IC50", "procedure,_shortened": "(§1)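 The IC50 came from sorbitol-synchronized ring-stage cultures at 1–1.5% parasitemia in human B+ erythrocytes in RPMI-1640/HEPES with 10% AB+ serum, given two-fold dilutions (ethanol ≤0.5% final). Cultures ran 24 h at 37 °C in duplicate, and schizonts per 100 asexual parasites were counted on Giemsa smears.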"}, "Plasmodium falciparum [2]": {"test_system": "Plasmodium falciparum", "assay": "Antiplasmodial activity against chloroquine-sensitive Plasmodium falciparum MRC-02 infected in human erythrocyte assessed as inhibition of schizont maturation after 24 hrs", "assay_type": "functional, organism-based", "settings": "MRC-02, 24 h", "procedure,_shortened": "(§2)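 Sorbitol-synchronised ring-stage culture in human B+ erythrocytes, in RPMI-1640 with 25 mM HEPES, 10% AB+ serum and 0.2% bicarbonate under 5% CO2. Parasitaemia was set at 1–1.5%. Cultures were exposed to two-fold serial dilutions for 24 h at 37 °C (ethanol ≤0.5% final), duplicate wells per dose. Schizonts per 100 asexual parasites were counted on Giemsa smears. Inhibition = (1−Nt/Nc)×100.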"}, "[3]": {"assay": "Inhibition of beta-hematin formation by BHIA assay", "assay_type": "functional", "procedure,_shortened": "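Compounds (6 to 0.3 mM) were incubated with hematin in the presence of glacial acetic acid at 37 °C for 24 h. Water or ethanol served as controls. The pellet was washed with DMSO to remove unconverted hematin, and the remaining β-hematin was dissolved in 0.1 N NaOH. Absorbance was read at 405 nm to derive BHIA50.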"}, "[4]": {"assay": "Selectivity ratio of CC50 for human HeLa cells to IC50 for Plasmodium falciparum MRC-02", "assay_type": "ADME, cell-based", "settings": "read-out: Ratio CC50/IC50", "procedure,_shortened": "as §1"}, "Plasmodium falciparum [5]": {"test_system": "Plasmodium falciparum", "assay": "Antiplasmodial activity against chloroquine-resistant Plasmodium falciparum RKL09 infected in human erythrocyte assessed as inhibition of schizont maturation after 24 hrs", "assay_type": "functional, organism-based", "settings": "RKL09, 24 h", "procedure,_shortened": "as §2"}, "[6]": {"assay": "Cytotoxicity against human HeLa cells after 72 hrs by neutral red uptake assay", "assay_type": "cell-based", "procedure,_shortened": "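HeLa cells grown in EMEM with 10% FBS were seeded at 2×10^3 per well and left overnight at 37 °C, 5% CO2. They were exposed to two-fold serial dilutions from DMSO stocks (DMSO ≤0.1%) in duplicate for 72 h. Cells were fixed in glutaraldehyde, stained with 0.2% neutral red and lysed in acid ethanol, then read at 550 nm against DMSO controls. The value reported is MNTD, the highest concentration giving 100% survival.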"}, "Plasmodium berghei [7]": {"test_system": "Plasmodium berghei", "assay": "Antimalarial activity against Plasmodium berghei ANKA infected in Swiss albino mice (Mus musculus) assessed as suppression of parasitemia at 25 mg/kg/day, perorally for 4 days", "assay_type": "functional", "settings": "route oral", "procedure,_shortened": "(§3)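 Peters' 4-day suppressive test in male Swiss albino mice (18–20 g), five per group. Mice were infected intraperitoneally with about 30% P. berghei-infected donor erythrocytes, then dosed orally 4 h later and on days 0–3. Controls received the suspending solvent. Giemsa-stained tail smears were read on days 4 and 7; % suppression was calculated against controls. Survival was followed for 28 days for MST.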"}, "Plasmodium berghei [8]": {"test_system": "Plasmodium berghei", "assay": "Antimalarial activity against Plasmodium berghei ANKA infected in Swiss albino mice (Mus musculus) assessed as suppression of parasitemia at 50 mg/kg/day, perorally for 4 days", "assay_type": "functional", "settings": "route oral", "procedure,_shortened": "as §3"}, "Plasmodium berghei [9]": {"test_system": "Plasmodium berghei", "assay": "Antimalarial activity against Plasmodium berghei ANKA infected in Swiss albino mice (Mus musculus) assessed as mean survival time at 25 mg/kg/day, perorally for 4 days measured after 28 days", "assay_type": "functional", "settings": "route oral", "procedure,_shortened": "(§4)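 Peters 4-day suppressive test in male Swiss albino mice (18–20 g), groups of five. Mice inoculated intraperitoneally with P. berghei ANKA-infected erythrocytes from a donor mouse. Oral dosing began 4 h later and was given once daily on days 0–3. Vehicle controls received the suspending solvent. Mean survival time was taken from deaths over a 28-day observation period.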"}, "Plasmodium berghei [10]": {"test_system": "Plasmodium berghei", "assay": "Antimalarial activity against Plasmodium berghei ANKA infected in Swiss albino mice (Mus musculus) assessed as mean survival time at 50 mg/kg/day, perorally for 4 days measured after 28 days", "assay_type": "functional", "settings": "route oral", "procedure,_shortened": "as §4"}, "Plasmodium berghei [11]": {"test_system": "Plasmodium berghei", "assay": "Antimalarial activity against Plasmodium berghei ANKA infected in Swiss albino mice (Mus musculus) assessed as mean survival time at 8 mg/kg/day, perorally for 4 days measured after 28 days", "assay_type": "functional, organism-based", "procedure,_shortened": "as §3"}, "Plasmodium berghei [12]": {"test_system": "Plasmodium berghei", "assay": "Antimalarial activity against Plasmodium berghei ANKA infected in Swiss albino mice (Mus musculus) assessed as suppression of parasitemia at 8 mg/kg/day, perorally for 4 days", "assay_type": "functional", "settings": "route oral", "procedure,_shortened": "as §3"}}, "note": "Calls of active or inactive are those of the source. No cut-off for these calls is given here.", "data": [{"smiles": "COc1ccc(Br)cc1C1CC(c2ccc(O)cc2)=NN1C(=O)c1cccnc1", "note": "(centres undefined)", "values": [{"measurement": "selectivity ratio", "setting": "[1]", "result": 11}, {"measurement": "IC50", "setting": "Plasmodium falciparum [2]", "result": 0.0495, "unit": "µM"}, {"measurement": "IC50", "setting": "[3]", "result": 1890, "unit": "µM"}, {"measurement": "selectivity ratio", "setting": "[4]", "result": 53.7}, {"measurement": "IC50", "setting": "Plasmodium falciparum [5]", "result": 0.242, "unit": "µM"}, {"measurement": "MNTC at 72 h", "setting": "[6]", "result": 2660, "unit": "nM"}]}, {"smiles": "O=C(c1cccnc1)N1N=C(c2ccc(O)cc2)CC1c1cccc([N+](=O)[O-])c1", "note": "(centres undefined)", "values": [{"measurement": "selectivity ratio", "setting": "[1]", "result": 8.85}, {"measurement": "IC50", "setting": "Plasmodium falciparum [2]", "result": 0.106, "unit": "µM"}, {"measurement": "IC50", "setting": "[3]", "result": 2070, "unit": "µM"}, {"measurement": "selectivity ratio", "setting": "[4]", "result": 35.2}, {"measurement": "IC50", "setting": "Plasmodium falciparum [5]", "result": 0.423, "unit": "µM"}, {"measurement": "MNTC at 72 h", "setting": "[6]", "result": 3750, "unit": "nM"}]}, {"smiles": "O=C(c1cccnc1)N1N=C(c2ccc(O)cc2)CC1c1ccc(Cl)cc1Cl", "note": "(centres undefined)", "values": [{"measurement": "Activity", "setting": "Plasmodium berghei [7]", "result": 60.55, "unit": "%"}, {"measurement": "Activity", "setting": "Plasmodium berghei [8]", "result": 68.93, "unit": "%"}, {"measurement": "selectivity ratio", "setting": "[1]", "result": 18.4}, {"measurement": "IC50", "setting": "Plasmodium falciparum [2]", "result": 0.0375, "unit": "µM"}, {"measurement": "Activity", "setting": "Plasmodium berghei [9]", "result": 11.6, "unit": "days"}, {"measurement": "IC50", "setting": "[3]", "result": 1530, "unit": "µM"}, {"measurement": "Activity", "setting": "Plasmodium berghei [10]", "result": 13.2, "unit": "days"}, {"measurement": "selectivity ratio", "setting": "[4]", "result": 33.3}, {"measurement": "IC50", "setting": "Plasmodium falciparum [5]", "result": 0.068, "unit": "µM"}, {"measurement": "MNTC at 72 h", "setting": "[6]", "result": 1250, "unit": "nM"}]}, {"smiles": "Cc1ccc(C2CC(c3ccc(O)cc3)=NN2C(=O)c2cccnc2)cc1", "note": "(centres undefined)", "values": [{"measurement": "selectivity ratio", "setting": "[1]", "result": 24.6}, {"measurement": "IC50", "setting": "Plasmodium falciparum [2]", "result": 0.0555, "unit": "µM"}, {"measurement": "IC50", "setting": "[3]", "result": 1570, "unit": "µM"}, {"measurement": "selectivity ratio", "setting": "[4]", "result": 39.4}, {"measurement": "IC50", "setting": "Plasmodium falciparum [5]", "result": 0.0887, "unit": "µM"}, {"measurement": "MNTC at 72 h", "setting": "[6]", "result": 2190, "unit": "nM"}]}, {"smiles": "O=C(c1cccnc1)N1N=C(c2ccc(O)cc2)CC1c1cccc(Br)c1", "note": "(centres undefined)", "values": [{"measurement": "selectivity ratio", "setting": "[1]", "result": 39}, {"measurement": "IC50", "setting": "Plasmodium falciparum [2]", "result": 0.026, "unit": "µM"}, {"measurement": "IC50", "setting": "[3]", "result": 2060, "unit": "µM"}, {"measurement": "selectivity ratio", "setting": "[4]", "result": 118}, {"measurement": "IC50", "setting": "Plasmodium falciparum [5]", "result": 0.0786, "unit": "µM"}, {"measurement": "MNTC at 72 h", "setting": "[6]", "result": 3060, "unit": "nM"}]}, {"smiles": "CCOc1ccc(C2CC(c3ccc(O)cc3)=NN2C(=O)c2cccnc2)cc1OC", "note": "(centres undefined)", "values": [{"measurement": "selectivity ratio", "setting": "[1]", "result": 16.6}, {"measurement": "IC50", "setting": "[3]", "result": 2390, "unit": "µM"}, {"measurement": "selectivity ratio", "setting": "[4]", "result": 47.5}, {"measurement": "MNTC at 72 h", "setting": "[6]", "result": 3560, "unit": "nM"}]}, {"smiles": "CCN(CC)CCCC(C)Nc1ccnc2cc(Cl)ccc12.O=P(O)(O)O.O=P(O)(O)O", "note": "(centres undefined) [CHLOROQUINE PHOSPHATE]", "values": [{"measurement": "Activity", "setting": "Plasmodium berghei [11]", "result": "Active"}, {"measurement": "Activity", "setting": "Plasmodium berghei [12]", "result": 100, "unit": "%"}, {"measurement": "IC50", "setting": "[3]", "result": 1890, "unit": "µM"}, {"measurement": "MNTC at 72 h", "setting": "[6]", "result": 66200, "unit": "nM"}]}, {"smiles": "O=C(c1cccnc1)N1N=C(c2ccc(O)cc2)CC1c1ccccc1", "note": "(centres undefined)", "values": [{"measurement": "selectivity ratio", "setting": "[1]", "result": 14.4}, {"measurement": "IC50", "setting": "Plasmodium falciparum [2]", "result": 0.0304, "unit": "µM"}, {"measurement": "IC50", "setting": "[3]", "result": 1580, "unit": "µM"}, {"measurement": "selectivity ratio", "setting": "[4]", "result": 61.7}, {"measurement": "IC50", "setting": "Plasmodium falciparum [5]", "result": 0.131, "unit": "µM"}, {"measurement": "MNTC at 72 h", "setting": "[6]", "result": 1880, "unit": "nM"}]}, {"smiles": "Cc1ccccc1C1CC(c2ccc(O)cc2)=NN1C(=O)c1cccnc1", "note": "(centres undefined)", "values": [{"measurement": "selectivity ratio", "setting": "[1]", "result": 17.8}, {"measurement": "IC50", "setting": "Plasmodium falciparum [2]", "result": 0.0625, "unit": "µM"}, {"measurement": "IC50", "setting": "[3]", "result": 2430, "unit": "µM"}, {"measurement": "selectivity ratio", "setting": "[4]", "result": 29}, {"measurement": "IC50", "setting": "Plasmodium falciparum [5]", "result": 0.102, "unit": "µM"}, {"measurement": "MNTC at 72 h", "setting": "[6]", "result": 1810, "unit": "nM"}]}, {"smiles": "COc1cc(C2CC(c3ccc(O)cc3)=NN2C(=O)c2cccnc2)cc(OC)c1OC", "note": "(centres undefined)", "values": [{"measurement": "Activity", "setting": "Plasmodium berghei [7]", "result": 32.78, "unit": "%"}, {"measurement": "Activity", "setting": "Plasmodium berghei [8]", "result": 43.7, "unit": "%"}, {"measurement": "selectivity ratio", "setting": "[1]", "result": 19.5}, {"measurement": "IC50", "setting": "Plasmodium falciparum [2]", "result": 0.0265, "unit": "µM"}, {"measurement": "Activity", "setting": "Plasmodium berghei [9]", "result": 9, "unit": "days"}, {"measurement": "IC50", "setting": "[3]", "result": 1700, "unit": "µM"}, {"measurement": "Activity", "setting": "Plasmodium berghei [10]", "result": 11, "unit": "days"}, {"measurement": "selectivity ratio", "setting": "[4]", "result": 31.2}, {"measurement": "IC50", "setting": "Plasmodium falciparum [5]", "result": 0.0425, "unit": "µM"}, {"measurement": "MNTC at 72 h", "setting": "[6]", "result": 828, "unit": "nM"}]}, {"smiles": "O=C(c1cccnc1)N1N=C(c2ccc(O)cc2)CC1c1ccccc1Br", "note": "(centres undefined)", "values": [{"measurement": "Activity", "setting": "Plasmodium berghei [7]", "result": 34.98, "unit": "%"}, {"measurement": "Activity", "setting": "Plasmodium berghei [8]", "result": 47.52, "unit": "%"}, {"measurement": "selectivity ratio", "setting": "[1]", "result": 59.6}, {"measurement": "IC50", "setting": "Plasmodium falciparum [2]", "result": 0.0272, "unit": "µM"}, {"measurement": "Activity", "setting": "Plasmodium berghei [9]", "result": 9, "unit": "days"}, {"measurement": "IC50", "setting": "[3]", "result": 1820, "unit": "µM"}, {"measurement": "Activity", "setting": "Plasmodium berghei [10]", "result": 10.3, "unit": "days"}, {"measurement": "selectivity ratio", "setting": "[4]", "result": 140}, {"measurement": "IC50", "setting": "Plasmodium falciparum [5]", "result": 0.064, "unit": "µM"}, {"measurement": "MNTC at 72 h", "setting": "[6]", "result": 3810, "unit": "nM"}]}]}
